Values after ≈ are worked out from the molar mass of the structure shown.
Experiments:
[1] = system: Mycobacterium tuberculosis (RCMB 010126); test: Microplate Alamar blue assay; assay type: cell-based; settings: RCMB010126, Mycobacterium tuberculosis RCMB 010126, MABA
[2] = system: HepG-2 cells (human liver carcinoma); test: MTT cytotoxicity assay on HepG-2; assay type: cell-based; settings: HepG2, 48 h, read-out: IC50 (μM) ± SD HepG-2
How it was run: (§1)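 Cells grown in DMEM with 10% heat-inactivated FBS and 100 U ml⁻¹ penicillin/streptomycin at 37 °C, 5% CO₂. Seeded at 3 × 10⁴ cells per well and exposed for 48 h in serum-free medium to serial concentrations of test compound (DMSO), with doxorubicin as positive control. MTT (2.5 mg mL⁻¹) was added for 4 h, formazan dissolved in DMSO, and absorbance read at 570 nm. Viability was taken relative to untreated cells; triplicates were run on three days, and IC50 derived by probit analysis.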

[3] = molecular target: T1, ovine COX-2 (Ovis aries, UniProt P79208); test: COX-2 inhibition enzyme immunoassay; assay type: biochemical; settings: for Selectivity index (SI): COX-1 IC50/COX-2 IC50
T1 sequence (P79208 17-603): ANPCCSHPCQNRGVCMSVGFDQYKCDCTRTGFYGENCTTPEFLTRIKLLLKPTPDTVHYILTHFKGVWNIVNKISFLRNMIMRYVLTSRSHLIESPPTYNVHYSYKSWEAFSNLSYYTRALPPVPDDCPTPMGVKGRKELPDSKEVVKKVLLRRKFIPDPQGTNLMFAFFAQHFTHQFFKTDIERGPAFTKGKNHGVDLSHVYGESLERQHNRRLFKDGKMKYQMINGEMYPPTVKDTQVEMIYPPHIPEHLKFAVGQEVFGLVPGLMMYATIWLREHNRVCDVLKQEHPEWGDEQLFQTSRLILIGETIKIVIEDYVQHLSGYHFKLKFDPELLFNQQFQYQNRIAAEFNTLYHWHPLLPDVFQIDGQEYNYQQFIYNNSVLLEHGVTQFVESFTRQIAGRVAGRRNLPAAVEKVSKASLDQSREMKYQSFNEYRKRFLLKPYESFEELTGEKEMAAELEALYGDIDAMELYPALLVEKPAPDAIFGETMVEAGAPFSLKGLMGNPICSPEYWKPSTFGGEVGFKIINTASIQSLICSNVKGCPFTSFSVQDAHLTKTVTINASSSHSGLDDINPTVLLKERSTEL

[4] = molecular target: T2, ovine COX-1 (Ovis aries, UniProt P05979); test: COX-1 inhibition enzyme immunoassay; assay type: biochemical
T2 sequence (P05979 25-600): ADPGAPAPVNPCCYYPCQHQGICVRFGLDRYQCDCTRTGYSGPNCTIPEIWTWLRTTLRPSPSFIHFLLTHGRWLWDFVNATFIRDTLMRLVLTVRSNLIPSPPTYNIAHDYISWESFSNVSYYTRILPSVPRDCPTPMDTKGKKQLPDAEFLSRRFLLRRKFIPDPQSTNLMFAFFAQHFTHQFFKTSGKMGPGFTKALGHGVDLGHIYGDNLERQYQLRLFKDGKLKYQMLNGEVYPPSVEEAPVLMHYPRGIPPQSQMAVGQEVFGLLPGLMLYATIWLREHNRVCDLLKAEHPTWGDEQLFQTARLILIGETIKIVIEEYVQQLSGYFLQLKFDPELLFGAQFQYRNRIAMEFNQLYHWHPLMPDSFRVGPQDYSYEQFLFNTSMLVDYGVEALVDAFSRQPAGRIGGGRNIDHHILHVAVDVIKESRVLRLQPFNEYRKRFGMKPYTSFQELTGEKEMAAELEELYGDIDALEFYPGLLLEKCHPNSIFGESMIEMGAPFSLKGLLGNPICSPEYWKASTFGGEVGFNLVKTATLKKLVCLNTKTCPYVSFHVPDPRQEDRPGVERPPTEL

[5] = system: MCF-7 cells (human breast adenocarcinoma); test: MTT cytotoxicity assay on MCF-7; assay type: cell-based; settings: MCF7, 48 h, read-out: IC50 (μM) ± SD MCF-7
How it was run: as §1

SMILES	MIC [1]	IC50 [2]	IC50 [3]	Selectivity index (SI) [3]	IC50 [4]	IC50 [5]
NNC(=O)c1ccncc1 [IN, Isoniazid, reference compound]	0.24 µg/mL (≈ 1.75 µM)	–	–	–	–	–
Cc1ccc(-n2cc(C(=O)c3ccc4ccccc4c3O)cc(C#N)c2=O)cc1 [Compound 3b, 5-(1-Hydroxy-2-naphthoyl)-2-oxo-1-(p-tolyl)nicotinonitrile]	3.9 µg/mL (≈ 10.3 µM)	36.8 ± 3.9 µM	6.05 µM	76.7	464 µM	9.2 ± 0.6 µM
COc1ccc(-n2cc(C(=O)c3ccc4ccccc4c3O)cc(C#N)c2=O)cc1 [Compound 3c, 5-(1-Hydroxy-2-naphthoyl)-1-(4-methoxyphenyl)-2-oxo-nicotinonitrile]	–	27.8 ± 2.4 µM	0.53 µM	1490	789 µM	8.5 ± 0.7 µM
O=C(c1cnc2[nH]nc(O)c2c1)c1ccc2ccccc2c1O [Compound 6, 5-(1-hydroxy-2-naphthoyl)-3-hydroxy-1H-pyrazolo [3,4-b]pyridine]	< 2 µg/mL	34.9 ± 2.8 µM	30.5 µM	35.0	1070 µM	9.1 ± 0.5 µM
O=C(C1=CSc2ccccc2N=C1)c1ccc2ccccc2c1O [Compound 8, 3-(1-Hydroxy-2-naphthoyl)benzo[b][1,4]thiazepine]	7.81 µg/mL (≈ 23.6 µM)	36.5 ± 3.4 µM	0.754 µM	1138	858 µM	9.7 ± 1.1 µM
O=C(C1=CNC(=S)NN=C1)c1ccc2ccccc2c1O [Compound 7, 6-(1-Hydroxy-2-naphthoyl)-3-thioxo-3,4-dihydro-2H-1,2,4-triazepine]	< 2 µg/mL	28.8 ± 2.5 µM	1.24 µM	588.6	732 µM	10.5 ± 0.9 µM
COc1cccc2c1C(=O)c1c(O)c3c(c(O)c1C2=O)C[C@@](O)(C(=O)CO)C[C@@H]3O[C@H]1C[C@H](N)[C@H](O)[C@H](C)O1 [DOXO, Doxorubicin, reference compound]	–	28.5 ± 1.9 µM	–	–	–	10.3 ± 0.8 µM
CCOC1Oc2c(ccc3ccccc23)-c2n[nH]cc21 (centres unmarked) [Compound 10, 11-ethoxy-2,11-dihydrobenzo[7,8]chromeno[4,3-c]pyrazole]	7.81 µg/mL (≈ 29.3 µM)	34.5 ± 2.6 µM	1.01 µM	989.3	1000 µM	9.3 ± 0.5 µM
O=c1c(C=Nc2nc3ccccc3s2)coc2c1ccc1ccccc12 [Compound 12b, 3-((Benzo[d]thiazol-2-ylimino)methyl)-4H-benzo[h]chromen-4-one]	15.6 µg/mL (≈ 43.9 µM)	40.1 ± 3.9 µM	1.37 µM	971.8	1340 µM	8.9 ± 0.7 µM
N#Cc1cc(C(=O)c2ccc3ccccc3c2O)cn(-c2ccc([N+](=O)[O-])cc2)c1=O [Compound 3e, 5-(1-Hydroxy-2-naphthoyl)-1-(4-nitrophenyl)-2-oxo-nicotinonitrile]	< 2 µg/mL	25.3 ± 2.1 µM	1.68 µM	168.7	283 µM	9.3 ± 1.1 µM
Cc1c(N=Cc2coc3c(ccc4ccccc43)c2=O)c(=O)n(-c2ccccc2)n1C [Compound 12a, 1,5-Dimethyl-4-(((4-oxo-4H-benzo[h]chromen-3-yl)methylene)amino)-2-phenyl-1,2-dihydro-3H-pyrazol-3-one]	62.5 µg/mL (≈ 153 µM)	35.5 ± 3.6 µM	24.7 µM	49.5	1220 µM	10.2 ± 1.2 µM
N#Cc1cc(C(=O)c2ccc3ccccc3c2O)cn(-c2ccc(Br)cc2)c1=O [Compound 3d, 1-(4-Bromophenyl)-5-(1-hydroxy-2-naphthoyl)-2-oxo-nicotinonitrile]	< 1 µg/mL	30.1 ± 2.6 µM	1.46 µM	972.9	1420 µM	8.9 ± 0.7 µM
Cc1c(-n2cc(C(=O)c3ccc4ccccc4c3O)cc(C#N)c2=O)c(=O)n(-c2ccccc2)n1C [Compound 3f, 1-(1,5-Dimethyl-3-oxo-2-phenyl-2,3-dihydro-1H-pyrazol-4-yl)-5-(1-hydroxy-2-naphthoyl)-2-oxo-nicotinonitrile]	< 2 µg/mL	30.5 ± 3.1 µM	16.4 µM	44.5	728 µM	10.5 ± 1.1 µM
Cc1cnc(-n2cc(C(=O)c3ccc4ccccc4c3O)cc(C#N)c2=O)s1 [Compound 3g, 5-(1-Hydroxy-2-naphthoyl)-1-(5-methylthiazol-2-yl)-2-oxo-nicotinonitrile]	3.9 µg/mL (≈ 10.1 µM)	28.5 ± 2.9 µM	48 µM	53.8	2580 µM	12.1 ± 1.2 µM
N#Cc1cc(C(=O)c2ccc3ccccc3c2O)cn(-c2nc3ccccc3s2)c1=O [Compound 3h, 1-(Benzo[d]thiazol-2-yl)-5-(1–Hydroxy-2-naphthoyl)-2-oxo-nicotinonitrile]	< 2 µg/mL	28.1 ± 3.1 µM	0.496 µM	1380	684 µM	10.3 ± 1.2 µM
CC(=Nn1cc(C(=O)c2ccc3ccccc3c2O)cc(C#N)c1=O)c1cc2ccccc2oc1=O [Compound 3i, 5-(1-hydroxy-2-naphthoyl)-2-oxo-1-((1-(2-oxo-2H-chromen-3-yl)ethylidene)amino)nicotinonitrile]	< 1 µg/mL	30.5 ± 2.9 µM	13.5 µM	111.3	1500 µM	9.7 ± 0.8 µM
N#CCC(=O)NN=Cc1coc2c(ccc3ccccc32)c1=O [Compound 5, 2-cyano-N′-((4-oxo-4H-benzo[h]chromen-3-yl)methylene)acetohydrazide]	3.9 µg/mL (≈ 12.8 µM)	41.6 ± 3.5 µM	24.6 µM	84.3	2070 µM	10.7 ± 1.2 µM

Reference: PMC9058152 (RSC Advances, 2020)
